MT stabilize HCS – microtubule stabilization, imaging screen. HeLa tubulin immunostaining HCS, 24 h; share of cells brighter than vehicle mean+2SD. % tubulin-high responders, % at 10 µM. 0.83% of 200,000 active. AID 2205;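 active means plate Z-score above 3 for both tubulin-high and condensed-nucleus cell shares, with cell loss under 80%, at 10 µM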;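 further: anti alpha tubulin signal scored within the nucleus-defined area of each cell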
bCat nuc transl – modulators of beta-catenin nuclear translocation; HeLa beta-catenin nuclear translocation, immunofluorescence imaging; nuclear translocation activity, % at 5 µM; 0.3% of 190,000 active;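 active means nuclear translocation activity above 50% at 5 µM, with a well cell count of 50 or more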;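 further: per-cell ratio of nuclear to cytoplasmic median beta-catenin stain intensity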
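assay system = human HeLa cells, endogenous beta-catenin | times = compound treatment 24 h, 37°C, 5% CO2 | detection = Anti-beta-catenin immunofluorescence on PFA-fixed, Triton-permeabilized cells, DAPI nuclei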
EP2 modulator – modulators of human EP2 prostaglandin E2 receptor; P43116; AID 940; 0.83% of 260,000 active; induction, % at 25 µM; EP2-expressing cells, cAMP HTRF FRET, PGE2 co-stimulation;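 active means compounds whose cAMP rise, as percent of the full-agonist control response, exceeds 60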;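 further: rat C6 glioma line stably carrying human EP2 under a CMV promoter; the protocol text gives 20 µM as final concentration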
Target sequence (P43116 whole entry, looked up): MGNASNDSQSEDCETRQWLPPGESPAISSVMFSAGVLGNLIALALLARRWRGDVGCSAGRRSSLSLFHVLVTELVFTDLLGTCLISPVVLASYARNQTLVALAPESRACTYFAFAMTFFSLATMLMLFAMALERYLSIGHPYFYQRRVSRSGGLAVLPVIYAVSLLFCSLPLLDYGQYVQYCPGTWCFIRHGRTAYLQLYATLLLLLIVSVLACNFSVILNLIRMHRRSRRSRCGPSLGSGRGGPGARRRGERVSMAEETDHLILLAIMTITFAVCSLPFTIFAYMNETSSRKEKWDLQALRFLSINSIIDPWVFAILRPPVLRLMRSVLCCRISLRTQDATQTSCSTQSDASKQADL
Tb hexokinase – blocks Trypanosoma brucei hexokinase 1 activity. recombinant TbHK1, G6PDH-coupled NADH A340. inhibition, % at 10 µM. 0.11% of 220,000 active. AID 1430;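 active means inhibition of 50% or more in the single-dose primary screen; inactive means inhibition below 50%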
HMGR II inh – E. faecalis class II HMG-CoA reductase inhibition; inhibition, % at 10 µM; 0.41% of 190,000 active; purified E. faecalis HMGR, NADPH absorbance 340 nm kinetic;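 active means inhibition above a set limit, the median over all tested compounds plus 3 SD, cut at about 9.5% in these data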;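 further: enzyme runs in reverse so mevalonate oxidation gives rising NADPH absorbance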
PGE2 EP2 inh – EP2 receptor (human) inhibition. C6 glioma cells expressing human EP2, cAMP TR-FRET; cells stimulated with saturating PGE2. P43116. 0.52% of 260,000 active. inhibition, % at 25 µM;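 active means percent inhibition above 40 after rounding to a whole number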;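 further: rat C6 glioma host cells with rolipram phosphodiesterase inhibitor present; the protocol text gives 20 µM as final concentration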
Hits are given with their value; – = inactive; · = no result shown; ! = a repeat was not active. Only some compounds are listed: those with a hit (about 2.4% of all), similar ones and a draw of the others.

SMILES | MT stabilize HCS | bCat nuc transl | EP2 modulator | Tb hexokinase | HMGR II inh | PGE2 EP2 inh
COc1ccc(OC)c(C2NC(=S)NC(C)=C2C(=O)Nc2ccccn2)c1 (stereo not given) | – | – | – | – | – | –
COc1ccc2cc(CN(C)C3(C)CCS(=O)(=O)C3)c(OC)nc2c1 (stereo not given) | · | · | – | · | · | –
O=C(Nc1nccs1)c1ccc(CSc2nnc3c(n2)[nH]c2ccccc23)cc1 | · | · | – | · | · | –
CC(C)=CCc1c2c(c3occ(-c4ccc(O)c(O)c4)c(=O)c3c1O)C=CC(C)(C)O2 | · | · | – | · | · | 40.7!
Cc1ccc(S(=O)(=O)Nc2cccc(/C=C/C(=O)O)c2)cc1 | – | – | – | – | 11 | –
CCn1c(=O)n(CC(N)=O)c2cccnc21 | · | · | – | · | · | ·
CCN1CCN(c2cc(C)c3cc(NC(=O)c4ccc(Br)o4)ccc3n2)CC1 | 25 | – | – | – | – | –
FC(F)(F)c1nnc(-c2ccccc2)nc1Oc1ccccc1 | – | – | – | – | – | –
CCn1c(=O)c(C(=O)NCc2ccccc2OC)c(O)c2ccccc21 | · | · | 62.3 | · | · | –
O=C(C1=C[C@@H](c2csc3ccccc23)C[C@@H](OCc2ccc(CO)cc2)O1)N1CCN(Cc2ccccc2)CC1 | – | – | – | – | – | –
COc1ccc(-c2nnn(C(C)C(=O)N3c4ccccc4Sc4ccccc43)n2)cc1OC (stereo not given) | · | · | – | · | · | –
CCn1c(=O)[nH]c2c(C(N)=O)nc(-c3ccccc3OC)nc21 | · | · | – | · | · | ·
CCSc1nc2c(c(=O)n(C)c(=O)n2C)n1Cc1ccc(Cl)cc1 | – | · | · | – | · | –
COc1cccc(C2=NOC(C(=O)NCc3ccccc3)C2)c1 (stereo not given) | 18.9 | 131.1 | – | – | – | ·
CCn1c2ccccc2c2cc(NC(=O)CSc3nnc(-c4cccc(C)c4)o3)ccc21 | – | · | – | – | – | –
O=C1CC(/C=C/c2ccccn2)=Nc2ccccc2N1 | 7.4 | – | – | – | – | –
O=C(NCc1cccs1)c1cccnc1Nc1ccccc1F | · | · | – | · | · | –
CCCc1ccc(-c2cc(C(=O)N/N=C/c3ccc([N+](=O)[O-])o3)c3ccccc3n2)cc1 | 34.5 | 228.8 | – | – | – | ·
O=C(CSc1nnc(-c2ccccc2)o1)Nc1ccc(Br)cc1 | · | · | – | · | · | –
Cc1csc(NC(=O)CSc2nnc3c4ccccc4nc(C4CCCCC4)n23)n1 | · | · | – | · | · | –
CCCOC(=O)C(C)Nc1n[nH]c(=S)[nH]c1=O (stereo not given) | · | · | – | · | · | 86
COCCNc1c(-c2cc(Br)cs2)nc2cnccn12 | · | · | – | · | · | ·
CN1CCN(c2nc(-c3ccccc3)nc(-c3ccccc3)c2C#N)CC1 | 9.8 | – | – | – | – | –
O=C1c2ccccc2C(=O)N1C1(C(=O)NC2(C(=O)O)CCCC2)CCCC1 | · | · | – | · | · | 42
Cc1ccc(C(=O)NCCOc2cccc3cccnc23)cc1Cl | – | – | – | – | – | –
SMILES | MT stabilize HCS | bCat nuc transl | EP2 modulator | Tb hexokinase | HMGR II inh | PGE2 EP2 inh
CCOC(=O)c1sc(NC(=O)CSc2nccc(C)n2)nc1C | – | – | – | – | 19.1 | –
O=C(c1cc(-c2cccs2)nc2ccccc12)N1CCN(c2ccccc2)CC1 | 19.1 | – | – | – | – | –
Cc1c(Cl)cccc1NS(=O)(=O)c1ccc2c(c1)C1C=CCC1C(c1ccc(C(=O)O)cc1)N2 (stereo not given) | – | – | – | 52.2 | – | –
Fc1cccc(F)c1C(Nc1nncs1)Nc1nncs1 | · | · | – | · | · | 46
Cc1cc(O)c(C(C)C)cc1C1(c2cc(C(C)C)c(O)cc2C)OC(=O)c2ccccc21 | · | – | – | – | · | 76!
CN(C)CCCN1c2ccccc2Sc2cnccc21 | · | · | – | · | · | 44.9
COc1cccc(C(=O)N2CC=C[C@@H]2C(=O)NCCc2ccccc2)c1 | · | · | – | · | · | –
O=C(c1ccc(Cl)cc1Cl)N1CCCCC1 | · | · | – | · | · | –
O=C(O)CCC(=O)NC(c1ccccc1)c1ccccc1 | – | – | – | – | 14 | –
O=C1/C(=C/c2cccs2)Sc2ccccc21 | – | – | – | – | 10.5 | –
CCCCNc1cc(C)nc(NCc2ccccc2)n1 | 10 | – | – | – | – | –
Cc1ccc(-c2nnc(SCC(=O)N3c4ccccc4CC3C)o2)cc1 (stereo not given) | · | · | – | · | · | –
CCOc1ccccc1NC(=O)CSc1nc2c(c(=O)n(C)c(=O)n2C)n1C(C)C | · | · | – | · | · | –
COc1cc(C(=O)NCCOc2cccc3cccnc23)cc(OC)c1OC | 39.6 | – | – | – | – | –
CCC(c1nnnn1Cc1ccc(F)cc1)N(Cc1cc2ccc(C)cc2[nH]c1=O)C1CCCC1 (stereo not given) | · | · | – | · | · | –
CN1CCN(c2ccccc2NC(=O)c2ccc(N3CCCCC3)c([N+](=O)[O-])c2)CC1 | – | – | – | – | – | –
OC(COc1ccc(Cl)cc1)CN1C2=NCCN2c2ccccc21 (stereo not given) | · | · | – | · | · | –
CC(C)(C)[C@H]1C=C(C(=O)N2CCN(Cc3ccc4c(c3)OCO4)CC2)O[C@@H](OCc2ccc(CO)cc2)C1 | – | – | – | – | 19 | –
CCCC(CCn1c(C)[n+](CC)c2ccc(C#N)cc21)S(=O)(=O)[O-] (stereo not given) | · | · | – | · | · | –
CCCNC(=O)CN1C(=O)NC(CCc2ccccc2)C1=O (stereo not given) | – | – | – | – | 11.7 | –
CCn1c2ccccc2c2cc(NC(=O)COc3ccc(OC)cc3)ccc21 | – | · | – | – | – | –
COc1cccc(-c2nc(-c3ccccc3)nc(N3CCN(C)CC3)c2C#N)c1 | 18.6 | 50.5 | – | – | – | –
CN(C)c1ccc(C(=O)c2ccc(N(C)C)c(N)c2)cc1N | 23.0 | – | – | – | – | –
COc1ccc(C(=O)Nc2nc(-c3cccs3)cs2)cc1 | – | – | – | – | – | 42.6
Cc1noc(-c2ccccc2OC(=O)c2ccccc2)n1 | – | – | 64.1 | – | – | –
SMILES | MT stabilize HCS | bCat nuc transl | EP2 modulator | Tb hexokinase | HMGR II inh | PGE2 EP2 inh
CN1[C@@H](C(=O)NCc2ccccn2)C[C@@H](c2cccs2)NS1(=O)=O | · | · | 85 | · | · | ·
CC(=O)N1c2ccccc2C2(O)N=C(C)SC12 (stereo not given) | – | – | – | – | – | 42
COC(=O)c1ccc(-c2ccco2)n1Cc1nc(-c2ccc(OC)c(OC)c2)oc1C | – | · | – | – | – | –
CC1(C(=O)N2CCN(S(=O)(=O)c3cccc4nsnc34)CC2)CCCO1 (stereo not given) | · | · | – | · | · | –
COc1ccc(-c2cnc(SCC(=O)Nc3cccc(NC(C)=O)c3)[nH]2)cc1 | · | · | – | · | · | –
O=C(N/N=C/c1ccc2c(c1)OCO2)c1cc(-c2ccccc2)nc2ccccc12 | 29.3 | – | – | – | – | –
CC(=O)CC1=NC(C)(C)Cc2ccccc21 | – | – | – | – | 12 | –
Nc1ccc(C(=O)n2c3ccccc3c3ccccc32)cc1 | 45.5 | · | – | – | – | –
Cc1cc(C)nc(N2CCCC(C(=O)Nc3cccc4ccccc34)C2)n1 (stereo not given) | · | · | – | · | · | –
